The values that follow come from ChEMBL document CHEMBL3526053, “Species-dependent uptake of glycylsarcosine but not oseltamivir in Pichia pastoris expressing the rat, mouse, and human intestinal peptide transporter PEPT1” (Drug Metab Dispos, 2012).

What all share (type): ADME
Series [1] addresses T1, Solute carrier family 15 member 1 (Homo sapiens, UniProt P46059).
T1 sequence (P46059 whole entry): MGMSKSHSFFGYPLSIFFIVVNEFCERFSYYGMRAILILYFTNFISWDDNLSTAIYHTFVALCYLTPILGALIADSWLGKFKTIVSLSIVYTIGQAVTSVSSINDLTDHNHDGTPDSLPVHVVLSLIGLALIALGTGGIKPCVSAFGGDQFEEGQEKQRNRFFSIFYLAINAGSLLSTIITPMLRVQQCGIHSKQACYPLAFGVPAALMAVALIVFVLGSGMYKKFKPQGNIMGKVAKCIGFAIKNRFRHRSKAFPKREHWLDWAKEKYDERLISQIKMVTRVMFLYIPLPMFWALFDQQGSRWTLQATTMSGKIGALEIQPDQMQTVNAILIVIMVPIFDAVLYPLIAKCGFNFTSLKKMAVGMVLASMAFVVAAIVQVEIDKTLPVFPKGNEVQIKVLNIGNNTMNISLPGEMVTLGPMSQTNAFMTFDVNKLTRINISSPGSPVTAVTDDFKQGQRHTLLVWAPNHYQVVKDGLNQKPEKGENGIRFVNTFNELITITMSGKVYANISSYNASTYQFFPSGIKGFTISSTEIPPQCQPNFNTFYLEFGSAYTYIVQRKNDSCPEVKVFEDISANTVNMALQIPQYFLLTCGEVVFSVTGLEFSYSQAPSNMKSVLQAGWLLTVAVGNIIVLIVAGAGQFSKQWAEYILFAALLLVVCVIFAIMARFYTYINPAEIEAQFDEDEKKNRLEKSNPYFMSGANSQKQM
The experiment in a line: Drug uptake in Pichia pastoris GS115 expressing human recombinant PEPT1 at 5 uM after 30s by dual-channel liquid scintillation counting analysis in presence of acyclovir relative to control. Particulars: 0.5 min. The procedure, abridged:
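[3H]GlySar 5.0 µM final, 30-s uptake at 24°C in 100 mM potassium phosphate pH 6.5, with or without a potential inhibitor at 10 mM. Cells are methanol-induced transformants. Values are vector-subtracted and expressed as percent of buffer control. Mean ± SE (n=3). ANOVA with Dunnett's test.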

Series [2] has as its target T2, PEPT1 (Mus musculus, UniProt Q9JIP7).
T2 sequence (Q9JIP7 whole entry): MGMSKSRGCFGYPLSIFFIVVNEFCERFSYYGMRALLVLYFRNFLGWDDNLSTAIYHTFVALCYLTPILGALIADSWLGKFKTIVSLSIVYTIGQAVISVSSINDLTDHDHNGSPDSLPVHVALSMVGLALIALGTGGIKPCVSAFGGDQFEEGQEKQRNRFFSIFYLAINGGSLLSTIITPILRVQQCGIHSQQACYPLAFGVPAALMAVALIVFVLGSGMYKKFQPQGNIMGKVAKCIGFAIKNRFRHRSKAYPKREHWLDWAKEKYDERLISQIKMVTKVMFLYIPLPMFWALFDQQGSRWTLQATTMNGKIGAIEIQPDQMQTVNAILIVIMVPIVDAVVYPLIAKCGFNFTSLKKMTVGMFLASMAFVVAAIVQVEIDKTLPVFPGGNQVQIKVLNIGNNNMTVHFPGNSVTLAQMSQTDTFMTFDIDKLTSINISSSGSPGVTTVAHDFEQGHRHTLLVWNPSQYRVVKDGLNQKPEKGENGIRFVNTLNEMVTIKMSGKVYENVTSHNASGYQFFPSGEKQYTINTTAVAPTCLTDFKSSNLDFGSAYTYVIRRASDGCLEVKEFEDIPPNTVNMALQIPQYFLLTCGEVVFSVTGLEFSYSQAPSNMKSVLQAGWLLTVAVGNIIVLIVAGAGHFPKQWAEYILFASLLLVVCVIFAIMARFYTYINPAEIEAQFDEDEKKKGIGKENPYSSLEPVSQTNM
Briefly: Drug uptake in Pichia pastoris GS115 expressing mouse recombinant PEPT1 at 5 uM after 30 mins by dual-channel liquid scintillation counting analysis relative to vector control. Particulars: read-out: FC. An outline of the steps:
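5.0 µM radiolabelled substrate ([3H]GlySar or [14C]oseltamivir) is incubated 30 min at 24°C with induced transformants in 100 mM potassium phosphate pH 6.5. Cell-associated radioactivity is counted by scintillation after standing 24 h and normalised to OD600. Results are compared with pPIC3.5K vector-alone cells. Mean ± SE (n=6).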

Series [3] concerns the target T3, Solute carrier family 15 member 1 (Rattus norvegicus, UniProt P51574).
T3 sequence (P51574 whole entry): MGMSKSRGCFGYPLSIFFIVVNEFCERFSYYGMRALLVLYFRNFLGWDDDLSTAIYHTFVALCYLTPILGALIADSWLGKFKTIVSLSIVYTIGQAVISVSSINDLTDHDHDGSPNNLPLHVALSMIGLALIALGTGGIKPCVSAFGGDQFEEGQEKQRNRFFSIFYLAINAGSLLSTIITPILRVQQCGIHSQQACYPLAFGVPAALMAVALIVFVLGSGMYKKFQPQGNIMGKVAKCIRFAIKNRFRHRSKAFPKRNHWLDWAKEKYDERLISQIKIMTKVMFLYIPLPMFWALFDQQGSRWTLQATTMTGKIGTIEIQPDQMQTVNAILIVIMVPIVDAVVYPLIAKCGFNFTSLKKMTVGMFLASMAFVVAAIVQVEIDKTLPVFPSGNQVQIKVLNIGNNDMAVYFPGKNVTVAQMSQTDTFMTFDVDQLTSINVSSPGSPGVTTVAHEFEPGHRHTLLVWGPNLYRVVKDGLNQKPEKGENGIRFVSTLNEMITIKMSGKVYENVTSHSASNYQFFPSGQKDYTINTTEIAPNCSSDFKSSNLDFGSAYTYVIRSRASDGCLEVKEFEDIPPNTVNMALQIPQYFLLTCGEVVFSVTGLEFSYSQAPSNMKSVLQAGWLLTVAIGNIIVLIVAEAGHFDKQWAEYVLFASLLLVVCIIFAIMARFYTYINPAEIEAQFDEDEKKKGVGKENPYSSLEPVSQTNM
The experiment in a line: Activity at rat recombinant PEPT1 expressed in Pichia pastoris GS115 assessed as non-saturable rate constant after 30s by dual-channel liquid scintillation counting analysis. The procedure, abridged: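 [3H]GlySar concentration series 0.005-10 mM, 30-s uptake at 24°C in 100 mM potassium phosphate pH 6.5. Cells come from His+Mut+ GS115 transformants induced 20-24 h in methanol medium. Uptake is normalised to OD600. Data are fitted to Michaelis-Menten plus a first-order nonsaturable term (Kd), weighting unity. Parameters are mean ± SE (n=9).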

The target in series [4] is T4, PEPT1 (Rattus norvegicus, UniProt P51574).
T4 sequence (P51574 whole entry): T3 sequence (P51574 whole entry)
The experiment in a line: Drug uptake in Pichia pastoris GS115 expressing rat recombinant PEPT1 at 5 uM after 30s by dual-channel liquid scintillation counting analysis relative to vector control. Particulars: read-out: FC. The procedure, abridged:
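Rat PEPT1 and vector-only (pPIC3.5K) GS115 yeast, methanol-induced 20-24 hr. Cells were washed and concentrated tenfold in 100 mM phosphate buffer pH 6.5. [3H]GlySar or [14C]oseltamivir final 5.0 µM, 24°C, 30 sec and 5 min. Nonspecific binding was measured at 0°C and zero time. Uptake is given as pmol/OD600 by scintillation counting. Mean ± SE, n=6.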

`[3H]C(C(=O)O)N(C)C(=O)CN` (centres undefined): the Drug uptake in series [1] was found to be 114%. The uptake ratio at 0.5 h, 5 µM at PEPT1 [2] was 100. In addition, in series [3], the Kd worked out at 2.21 uL/OD/min. Further, the uptake ratio at 0.5 min, 5 µM on PEPT1 [4] is 136.
